# In paper PMC7318068 (ACS Central Science, 2020):
# Key:
# MDA-MB-468 cells [1] = assay: Cell viability assay for combinatorial effect of AZ-82 and MK-FNE or MK-2206; type: cell-based; settings: 72 hours
# Akt1, Akt2, Akt3 = settings: cited from earlier work
# MDA-MB-468 xenografts = assay: Drug efficacy test in MDA-MB-468 xenograft mouse model; type: in vivo, athymic nude mice; settings: 200 mg/kg PO twice weekly
# Procedure, shortened: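 Polyclonal MDA-MB-468 cells were injected into both flanks of female nude mice. From day 7, test compound (200 mg/kg) or vehicle DMSO was given by oral gavage twice weekly, 5 mice per group. Tumor volume was normalized to time zero and plotted against time. Growth rate was the linear-regression slope; groups were compared by two-tailed unpaired t-test.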
# Halo-Akt3(wt) = Halo-Akt3(wt) (Homo sapiens, UniProt Q9Y243); type: cell-based; settings: 5 μM
# Halo-Akt3(C119S) = Halo-Akt3(C119S) (Homo sapiens, UniProt Q9Y243, C119S); type: cell-based; settings: 5 μM, 48 h, then withdrawal
# Procedure, shortened: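 HEK293T cells co-expressing the AktAR ratiometric-FRET reporter and Halo-Akt3(C119S) were exposed to test compound (5 μM) or DMSO for 24–48 h. They were then rinsed twice and recovered in drug-free media for 24 h. Akt kinase activity was imaged live by confocal ratiometric FRET with 458 nm argon-laser excitation at set times.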
# [2] = test system: Akt3(T305)-phosphorylation; assay: Halo-Akt3 phospho-T305 levels by western blot and ELISA; type: cell-based; settings: saturating doses
# [3] = test system: T47D and T47D MK-2206-resistant cells; assay: Cell viability of T47D; type: cell-based; settings: 72 h
# MDA-MB-468 cells [4] = assay: Drug effect persistence assay; type: cell-based; settings: EC60 concentration 48 h, then 24 h recovery
# Chain of Halo-Akt3(wt) (Q9Y243 whole entry): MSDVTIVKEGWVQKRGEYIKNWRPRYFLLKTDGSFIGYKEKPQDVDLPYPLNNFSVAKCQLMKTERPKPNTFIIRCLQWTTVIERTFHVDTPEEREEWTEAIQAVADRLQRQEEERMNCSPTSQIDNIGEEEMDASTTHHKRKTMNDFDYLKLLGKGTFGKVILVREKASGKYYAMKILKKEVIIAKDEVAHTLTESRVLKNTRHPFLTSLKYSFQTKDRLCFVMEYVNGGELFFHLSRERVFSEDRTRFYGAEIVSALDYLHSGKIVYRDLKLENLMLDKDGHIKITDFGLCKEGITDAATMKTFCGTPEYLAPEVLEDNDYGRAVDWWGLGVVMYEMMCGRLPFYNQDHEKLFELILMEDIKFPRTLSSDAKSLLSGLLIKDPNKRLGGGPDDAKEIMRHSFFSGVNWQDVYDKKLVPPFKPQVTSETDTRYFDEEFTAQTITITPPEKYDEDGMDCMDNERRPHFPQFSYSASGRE
# Chain of Halo-Akt3(C119S) (Q9Y243 whole entry C119S): as the sequence (Q9Y243 whole entry) above, with C119S counted along it
SMILES,effect on proliferation inhibition by MK-FNE or MK-2206 (MDA-MB-468 cells [1]),"higher affinity for Akt1 than Akt3 (Akt1, Akt2, Akt3)","preference of Akt2 over Akt3 for binding (Akt1, Akt2, Akt3)",tumor-growth suppression overall (MDA-MB-468 xenografts; vs DMSO),"slope (m) of fold change in tumor size vs day, linear regression (MDA-MB-468 xenografts; DMSO 0.0638 ± 0.0032)","blood glucose levels (MDA-MB-468 xenografts; Day 21, 4 days after termination of dosing)","ratiometric-FRET signal (Akt activity) under treatment (Halo-Akt3(wt); 24 h, vs DMSO)","Akt3(wt) activity after 24 h withdrawal in drug-free media (Halo-Akt3(wt); 48 h, then withdrawal)",Akt3(C119S) activity after 24 h withdrawal in drug-free media (Halo-Akt3(C119S)),Akt3(T305)-phosphorylation [2],Fold increase in resistance = EC50(MK-res)/EC50(wt) [3],regrowth after compound withdrawal (MDA-MB-468 cells [4])
CCCc1cc(C(=O)N[C@H](Cc2ccc(-c3cccc(OC(F)(F)F)c3)nc2)C(=O)N[C@@H]2CCNC2)sc1C [AZ82],"selectively promoted resistance to MK-FNE, but not MK-2206",,,,,,,,,,,
NC1(c2ccc(-c3nc4ccn5c(=O)[nH]nc5c4cc3-c3ccccc3)cc2)CCC1 [MK-2206],,~100 fold,around 10 fold,14%,0.0547 ± 0.0018,elevated relative to MK-FNE-treated mice,suppressed the ratiometric-FRET signal,kinase activity was restored,recovery to normal activity levels,fully suppressed,5 fold,statistically significant regrowth was observed
